The values below come from PMC10694180 (Heliyon, 2023).

Molecules are shown by their SMILES. Entries after “also recorded” stand apart in the source; their conditions may differ. Like-named read-outs stand apart in the source and are kept apart here.

The subject of data set [1] is hypoxia induced ID8 mouse ovarian epithelial cell line. The experiment in a line: MTT assay, hypoxia induced ovarian cancer cell line ID8. The settings on record: for inhibition of cell proliferation: ID8 cells, 50 μM concentration; for IC50: 72 h. In kind it is cell-based. The method in brief:
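Hypoxia-induced mouse ID8 ovarian epithelial cells were seeded in 96-well plates and exposed to test compound or control. MTT was added 72 h after drug addition, and the resuspended formazan was read by absorbance. Growth inhibition (%) = [1 − (A/B)] × 100, where A is treated wells and B is control wells; n = 3.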

The target in data set [2] is Hypoxia-inducible factor 1-alpha (HIF-1α) (Mus musculus, UniProt Q61221). The experiment in a line: Quantitative HIF-1α inhibitory assay. In kind it is cell-based. The settings on record: ELISA, cell extracts, 50 μM concentration (Fig. 3). The method in brief:
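Mouse HIF-1α quantified with a simple-step ELISA kit run per the manufacturer. Cell lysate concentrates from fresh material were added to wells coated with double-stranded DNA carrying HIF-1α-binding HREs. Bound HIF-1α was detected with a primary mouse anti-HIF-1α antibody and a labelled secondary anti-mouse antibody, and absorbance was read at 450 nm.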

The nature of data set [3]: Solubility data of synthesized compounds. Type of data set: physicochemical. Conditions: solvents: DMSO, ethanol, ethanolic water.
Setting [4] is: read-out: IC50 (μM), viability of Ovarian cancer cell lines ID8, hypoxia induced ID8, MTT, n = 3.
[5] abbreviates: Mus musculus, Epithelial cell, read-out: IC50 (μM), viability of Ovarian cancer cell lines ID8, hypoxia induced ID8, MTT, 72 h, n = 3.

Hypoxia-inducible factor 1-alpha (HIF-1α), sequence (Q61221 whole entry): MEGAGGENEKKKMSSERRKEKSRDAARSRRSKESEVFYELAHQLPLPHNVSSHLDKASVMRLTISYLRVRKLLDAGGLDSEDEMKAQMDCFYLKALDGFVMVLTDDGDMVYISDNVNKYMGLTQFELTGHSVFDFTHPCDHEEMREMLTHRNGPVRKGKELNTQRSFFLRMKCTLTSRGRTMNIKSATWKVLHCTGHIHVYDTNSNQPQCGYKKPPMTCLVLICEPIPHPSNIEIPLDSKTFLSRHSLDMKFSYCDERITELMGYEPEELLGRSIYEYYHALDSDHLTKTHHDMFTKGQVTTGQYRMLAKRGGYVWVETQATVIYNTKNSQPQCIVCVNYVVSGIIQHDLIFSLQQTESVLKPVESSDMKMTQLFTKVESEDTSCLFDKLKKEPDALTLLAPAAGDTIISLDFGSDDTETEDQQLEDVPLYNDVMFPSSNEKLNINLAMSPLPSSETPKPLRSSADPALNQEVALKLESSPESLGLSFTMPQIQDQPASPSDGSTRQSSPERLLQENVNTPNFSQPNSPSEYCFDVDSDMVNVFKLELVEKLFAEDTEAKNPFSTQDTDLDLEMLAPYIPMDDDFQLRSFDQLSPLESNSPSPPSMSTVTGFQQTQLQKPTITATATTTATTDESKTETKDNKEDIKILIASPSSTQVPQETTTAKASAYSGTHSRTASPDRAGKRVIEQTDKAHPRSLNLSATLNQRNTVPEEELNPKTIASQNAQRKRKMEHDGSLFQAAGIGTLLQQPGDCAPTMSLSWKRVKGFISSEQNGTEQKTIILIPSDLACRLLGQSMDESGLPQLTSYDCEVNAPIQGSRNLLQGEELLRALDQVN

Turning to `N.N.[Cl][Pt][Cl]` [Cisplatin, reference compound], the “inhibition of cell proliferation” value in data set [1] came out at 60%. The IC50 (usually the concentration at which inhibition is half-maximal) in data set [1] (setting [4]) stood at 8.5 ± 0.23 µM; in data set [1] (read-out: IC50 (μM), viability of Ovarian cancer cell lines ID8, hypoxia induced ID8, MTT, n = 3, listed as cisplatin), 8.5 µM.

For the compound `O=C(CN1CCOCC1)N1CCOCC1` [Compound 1a, 1,2-di (morpholin-4-yl) ethanone], in data set [1] (setting [5]), the 50% inhibitory concentration (IC50) amounted to 23.9 ± 0.61 µM.

For `O=C(CN1CCCC1)N1CCOCC1` [Compound 1b, 1-(morpholin-4-yl)-2-(pyrrolidin-1-yl) ethanone], the concentration for half-maximal inhibition (IC50) in data set [1] (setting [5]) came out at 14.8 ± 0.7 µM.

As for `O=C(CNc1ccccn1)N1CCOCC1` [Compound 1c, 1-(morpholin-4-yl)-2-(pyridin-2-ylamino) ethanone], the IC50 in data set [1] (setting [5]) was found to be 15.7 ± 0.64 µM. Further, the “inhibition of HIF-1α” value in data set [2] is reported as “significant inhibitory effects; also recorded: optimal activity; also recorded: promising activities”.

In the case of `COc1cccc(NCC(=O)N2CCOCC2)c1` [Compound 1d, 2-[(3-methoxyphenyl)amino]-1-(morpholin-4-yl) ethanone], in data set [1] (setting [5]), the 50% inhibitory concentration (IC50) came to 25.3 ± 0.82 µM. Further, in data set [2], the “inhibition of HIF-1α” value was “lesser inhibition”.

As to `COc1ccc(NCC(=O)N2CCOCC2)cc1` [Compound 1e, 2-[(4-methoxyphenyl)amino]-1-(morpholin-4-yl)ethanone], the IC50 in data set [1] (setting [5]) amounted to 26.4 ± 0.72 µM.

For the compound `COc1ccccc1NCC(=O)N1CCOCC1` [Compound 1f, 2-[(2-methoxyphenyl)amino]-1-(morpholin-4-yl) ethanone], the IC50 in data set [1] (setting [5]) amounted to 158.4 ± 0.66 µM.

As to `O=C(COc1ccccc1)N1CCOCC1` [Compound 1g, 1-(morpholin-4-yl)-2-phenoxyethanone], the 50% inhibitory concentration (IC50) in data set [1] (setting [5]) is 146.1 ± 0.56 µM. Besides, the solubility entry in data set [3] is given as “only soluble in DMSO”.

`O=C(CNc1ccc(F)cc1)N1CCOCC1` [Compound 1h, 2-[(4-fluorophenyl)amino]-1-(morpholin-4-yl) ethanone]: in data set [1], the “inhibition of cell proliferation” value is listed as “maximum inhibition”. Moreover, the figures for the IC50 in data set [1] (setting [5]) and in data set [1] (setting [4]) were 9.4 µM and 9.41 ± 0.73 µM, respectively. In addition, the “inhibition of HIF-1α” value in data set [2] is recorded as “significant inhibitory effects; also recorded: optimal activity; also recorded: good inhibition”.

For the compound `Cc1ccc(C(C)C)c(OCC(=O)N2CCOCC2)c1` [Compound 1i, 2-[5-methyl-2-(propan-2-yl)phenoxy]-1-(morpholin-4-yl) ethanone], the “inhibition of cell proliferation” value in data set [1] is recorded as “maximum inhibition”. In data set [1] (setting [5]), the half-inhibitory concentration (IC50) was 11.2 ± 0.22 µM. Moreover, in data set [2], the “inhibition of HIF-1α” value is recorded as “significant inhibitory effects; also recorded: optimal activity; also recorded: good inhibition”.

As for `O=C(CNCc1ccc(Cl)cc1)N1CCOCC1` [Compound 1j, 2-[(4-chlorobenzyl)amino]-1-(morpholin-4-yl) ethanone], the concentration for half-maximal inhibition (IC50) in data set [1] (setting [5]) stood at 21.49 ± 0.11 µM. Further, the solubility result in data set [3] is “only soluble in DMSO”.

In the case of `O=C(CNCc1ccc(F)cc1)N1CCOCC1` [Compound 1k, 2-[(4-fluorobenzyl)amino]-1-(morpholin-4-yl) ethanone], the concentration for half-maximal inhibition (IC50) in data set [1] (setting [5]) is 64.2 ± 0.88 µM.

Consider `O=C(CNc1nnc(-c2ccccc2)o1)N1CCOCC1` [Compound 1l, 1-(morpholin-4-yl)-2-[(5-phenyl-1,3,4-oxadiazol-2-yl)amino] ethanone], for which the half-maximal inhibitory concentration (IC50) came out at 15.6 µM in data set [1] (setting [5]) and 15.6 ± 0.77 µM in data set [1] (setting [4]). Moreover, the inhibition at 50 µM in data set [1] (Mus musculus, ID8, read-out: inhibition of cell proliferation) is 60%.

Consider `O=C(CSc1nc2ccccc2s1)N1CCOCC1` [Compound 1m, 2-(1,3-benzothiazol-2-ylsulfanyl)-1-(morpholin-4-yl) ethanone], for which the half-maximal inhibitory concentration (IC50) in data set [1] (setting [5]) was 32.4 ± 0.67 µM.

For the compound `O=C(CNCc1ccccc1)N1CCOCC1` [Compound 1n, 2-(benzylamino)-1-(morpholin-4-yl) ethanone], the IC50 in data set [1] (setting [5]) was found to be 47.9 ± 0.75 µM. Besides, in data set [3], the solubility entry is “only soluble in DMSO”.
